ChEMBL document CHEMBL1817567, “Design of benzimidazole- and benzoxazole-2-thione derivatives as inhibitors of bacterial hyaluronan lyase” (Eur J Med Chem, 2011)
Values after ≈ are worked out from the molar mass of the structure shown. Active and inactive are the calls of the source. No cut-off for these calls is given here.

Columns and labels:
[1] = Inhibition of Streptococcus agalactiae 4755 hyaluronidase at pH 7.4 after 3 hrs by turbidimetric analysis
Procedure, shortened: (§1)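 Same turbidimetric hyaluronan-lyase assay at pH 7.4 (citrate–phosphate/NaCl): SagHyal4755 2.9 ng, hyaluronan (2 mg/ml stock), BSA, 3.8% DMSO final, 3 h at 37 °C. CTAB (2.5%, in 0.5 M NaOH) precipitation, 20 min at 25 °C, A600. Activity scaled between no-inhibitor and no-enzyme samples.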

[2] = target: T1, Hyaluronidase (Bos taurus) (UniProt Q8SQG8+Q5E985); assay: Inhibition of bovine testes hyaluronidase at 200 uM after 30 mins at pH 5 by turbidimetric analysis; type: protein assay
[3] = target: T1, Hyaluronidase (Bos taurus); assay: Inhibition of bovine testes hyaluronidase at 380 uM after 30 mins at pH 5 by turbidimetric analysis; type: protein assay
[4] = target: T1, Hyaluronidase (Bos taurus); assay: Inhibition of bovine testes hyaluronidase at 49 uM after 30 mins at pH 5 by turbidimetric analysis; type: protein assay
[5] = target: T1, Hyaluronidase (Bos taurus); assay: Inhibition of bovine testes hyaluronidase at 4200 uM after 30 mins at pH 5 by turbidimetric analysis; type: protein assay
[6] = target: T1, Hyaluronidase (Bos taurus); assay: Inhibition of bovine testes hyaluronidase at 460 uM after 30 mins at pH 5 by turbidimetric analysis; type: protein assay
[7] = target: T1, Hyaluronidase (Bos taurus); assay: Inhibition of bovine testes hyaluronidase at 180 uM after 30 mins at pH 5 by turbidimetric analysis; type: protein assay
[8] = target: T1, Hyaluronidase (Bos taurus); assay: Inhibition of bovine testes hyaluronidase at 190 uM after 30 mins at pH 5 by turbidimetric analysis; type: protein assay
[9] = target: T1, Hyaluronidase (Bos taurus); assay: Inhibition of bovine testes hyaluronidase at 170 uM after 30 mins at pH 5 by turbidimetric analysis; type: protein assay
[10] = target: T1, Hyaluronidase (Bos taurus); assay: Inhibition of bovine testes hyaluronidase at 100 uM after 30 mins at pH 5 by turbidimetric analysis; type: protein assay
[11] = target: T1, Hyaluronidase (Bos taurus); assay: Inhibition of bovine testes hyaluronidase at 400 uM after 30 mins at pH 5 by turbidimetric analysis; type: protein assay
[12] = target: T1, Hyaluronidase (Bos taurus); assay: Inhibition of bovine testes hyaluronidase at 3800 uM after 30 mins at pH 5 by turbidimetric analysis; type: protein assay
[13] = target: T1, Hyaluronidase (Bos taurus); assay: Inhibition of bovine testes hyaluronidase at 130 uM after 30 mins at pH 5 by turbidimetric analysis; type: protein assay
[14] = target: T1, Hyaluronidase (Bos taurus); assay: Inhibition of bovine testes hyaluronidase at 63 uM after 30 mins at pH 5 by turbidimetric analysis; type: protein assay
[15] = target: T1, Hyaluronidase (Bos taurus); assay: Inhibition of bovine testes hyaluronidase at 80 uM after 30 mins at pH 5 by turbidimetric analysis; type: protein assay
[16] = target: T1, Hyaluronidase (Bos taurus); assay: Inhibition of bovine testes hyaluronidase at 2000 uM after 30 mins at pH 5 by turbidimetric analysis; type: protein assay
[17] = target: T1, Hyaluronidase (Bos taurus); assay: Inhibition of bovine testes hyaluronidase at 150 uM after 30 mins at pH 5 by turbidimetric analysis; type: protein assay
[18] = Inhibition of Streptococcus agalactiae 4755 hyaluronidase at pH 5.0 after 30 mins by turbidimetric analysis
Procedure, shortened: (§2)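 SagHyal4755 (2.9 ng) with BSA and hyaluronan (2 mg/ml stock) in citrate–phosphate/NaCl buffer pH 5.0, 3.8% DMSO final, 30 min at 37 °C. Stopped by alkaline 2.5% CTAB, then 20 min at 25 °C. Residual-substrate turbidity read at 600 nm; no-inhibitor sample = 100%, no-enzyme sample = 0% activity. Enzyme-free compound controls were run.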

[19] = Aqueous solubility of the compound in water; type: physicochemical
Procedure, shortened: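 Turbidity at 600 nm of test compound in DMSO added to citrate–phosphate buffer (pH 5 and pH 7.4), water and BSA (0.2 mg/ml stock), at various concentrations, read against a water reference. Enzyme testing used only concentrations showing no turbidity.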

[20] = tested on: Streptococcus agalactiae; assay: Inhibition of Streptococcus agalactiae 4755 hyaluronidase at 100 uM after 30 mins at pH 5.0 by turbidimetric analysis; procedure, shortened: as §2
[21] = Inhibition of Streptococcus agalactiae 4755 hyaluronidase at pH 7.4; procedure, shortened: as §1

Row | IC50 [1] | inhibition [2] | inhibition [3] | inhibition [4] | inhibition [5] | inhibition [6] | inhibition [7] | inhibition [8] | inhibition [9] | inhibition [10] | inhibition [11] | inhibition [12] | inhibition [13] | inhibition [14] | inhibition [15] | inhibition [16] | inhibition [17] | IC50 [18] | IC50 [21] | SMILES | also measured
1 | 556 µM | inactive | inactive | inactive | inactive | inactive | inactive | inactive | inactive | inactive | inactive | inactive | inactive | inactive | inactive | inactive | inactive |  |  | O=C(OCc1ccccc1)n1c(=S)oc2ccccc21 | solubility [19]: 100 µM (≈ 28.5 µg/mL); inhibition [20]: inactive
2 | 62 µM | inactive | inactive | inactive | inactive | inactive | inactive | inactive | inactive | inactive | inactive | inactive | inactive | inactive | inactive | inactive | inactive | 213 µM |  | O=C(COc1ccccc1)n1c(=S)oc2ccccc21 | 
3 | 48 µM | inactive | inactive | inactive | inactive | inactive | inactive | inactive | inactive | inactive | inactive | inactive | inactive | inactive | inactive | inactive | inactive | 128 µM |  | CCC(=O)n1c(=S)oc2ccccc21 | 
4 | 24 µM | inactive | inactive | inactive | inactive | inactive | inactive | inactive | inactive | inactive | inactive | inactive | inactive | inactive | inactive | inactive | inactive | 15 µM |  | O=C(CCc1ccccc1)n1c(=S)oc2ccccc21 | 
5 | 69 µM | inactive | inactive | inactive | inactive | inactive | inactive | inactive | inactive | inactive | inactive | inactive | inactive | inactive | inactive | inactive | inactive | 260 µM |  | O=C(Cc1ccccc1)n1c(=S)oc2ccccc21 | 
6 | 29 µM | inactive | inactive | inactive | inactive | inactive | inactive | inactive | inactive | inactive | inactive | inactive | inactive | inactive | inactive | inactive | inactive |  |  | O=C(CCc1ccccc1)n1c(=S)[nH]c2ccccc21 | solubility [19]: 100 µM (≈ 28.2 µg/mL); inhibition [20]: 5%

Second part, the compound before the results:

Row | SMILES | IC50 [1] | inhibition [2] | inhibition [3] | inhibition [4] | inhibition [5] | inhibition [6] | inhibition [7] | inhibition [8] | inhibition [9] | inhibition [10] | inhibition [11] | inhibition [12] | inhibition [13] | inhibition [14] | inhibition [15] | inhibition [16] | inhibition [17] | IC50 [18] | IC50 [21] | also measured
7 | Sc1nc2ccccc2[nH]1 [2-MERCAPTOBENZIMIDAZOLE] | 1860 µM | inactive | inactive | inactive | inactive | inactive | inactive | inactive | inactive | inactive | inactive | inactive | inactive | inactive | inactive | inactive | inactive | 1150 µM |  | 
8 | O=C(CCC1CCCCC1)n1c(=S)oc2ccccc21 | 20 µM | inactive | inactive | inactive | inactive | inactive | inactive | inactive | inactive | inactive | inactive | inactive | inactive | inactive | inactive | inactive | inactive | 227 µM |  | 
9 | Cc1c(-c2ccc(O)cc2)n(C)c2ccc(O)cc12 |  |  |  |  |  |  |  |  |  |  |  |  |  |  |  |  |  |  | 220 µM | 
10 | CCCCCCCCCC(=O)n1c(=S)oc2ccccc21 | 25 µM | inactive | inactive | inactive | inactive | inactive | inactive | inactive | inactive | inactive | inactive | inactive | inactive | inactive | inactive | inactive | inactive |  |  | solubility [19]: 100 µM (≈ 30.5 µg/mL); inhibition [20]: 41%
11 | CCCCCCCn1c(-c2ccc(O)cc2)c(C)c2cc(O)ccc21 |  |  |  |  |  |  |  |  |  |  |  |  |  |  |  |  |  |  | 12 µM | 
12 | CC(=O)n1c(=S)n(C(C)=O)c2ccccc21 | 5 µM | inactive | inactive | inactive | inactive | inactive | inactive | inactive | inactive | inactive | inactive | inactive | inactive | inactive | inactive | inactive | inactive | 160 µM | 5 µM | 
13 | Cc1c(-c2ccc(O)cc2)[nH]c2ccc(O)cc12 |  |  |  |  |  |  |  |  |  |  |  |  |  |  |  |  |  |  | 280 µM | 
14 | CCCCCn1c(-c2ccc(O)cc2)c(C)c2cc(O)ccc21 |  |  |  |  |  |  |  |  |  |  |  |  |  |  |  |  |  |  | 36 µM | 
15 | CC(=O)n1c(=S)oc2ccccc21 | 42 µM | inactive | inactive | inactive | inactive | inactive | inactive | inactive | inactive | inactive | inactive | inactive | inactive | inactive | inactive | inactive | inactive | 125 µM |  | 
16 | O=C1O[C@H]([C@@H](O)CO)C(O)=C1O [ASCORBIC ACID] |  | inactive | inactive | inactive | inactive | inactive | inactive | inactive | inactive | inactive | inactive | inactive | inactive | inactive | inactive | inactive | inactive | 6100 µM |  | 
17 | CCCn1c(-c2ccc(O)cc2)c(C)c2cc(O)ccc21 |  |  |  |  |  |  |  |  |  |  |  |  |  |  |  |  |  |  | 160 µM | 
